Active and inactive are the calls of the source. The calls are words filed in the database; no cut-off is given here.
Experiments:
Acinetobacter baumannii [1] = assay: Potentiation of colistin-induced antimicrobial activity against colistin-resistant Acinetobacter baumannii 4106 assessed as fold reduction in colistin MIC at 60 uM after 18 hrs by broth microdilution assay; assay type: functional
Outline: (§1)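 Checkerboard-style resensitization following adapted CLSI broth microdilution. Bacteria were grown 4–6 h in CAMHB and subcultured to 5×10^5 CFU/mL. Adjuvant was added from DMSO stock and held constant while colistin was serially diluted in the dosed subculture. Plates were incubated stationary at 37°C for 18 h, then MICs were read. Fold reduction was taken relative to the colistin MIC without adjuvant.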

Klebsiella pneumoniae [2] = assay: Potentiation of colistin-induced antimicrobial activity against colistin-resistant Klebsiella pneumoniae B9 assessed as fold reduction in colistin MIC at 60 uM after 18 hrs by broth microdilution assay; assay type: functional; outline: as §1
Acinetobacter baumannii [3] = assay: Potentiation of colistin-induced antimicrobial activity against colistin-resistant Acinetobacter baumannii ATCC 17978 expressing mcr1 gene assessed as fold reduction in colistin MIC at 60 uM after 18 hrs by broth microdilution assay; assay type: functional; outline: as §1
Escherichia coli [4] = assay: Potentiation of colistin-induced antimicrobial activity against colistin-resistant Escherichia coli ATCC 25922 expressing mcr1 gene assessed as fold reduction in colistin MIC at 60 uM after 18 hrs by broth microdilution assay; assay type: functional; outline: as §1
Acinetobacter baumannii [5] = assay: Toxicity in Acinetobacter baumannii 4106 after 18 hrs by broth microdilution assay; assay type: organism-based; details: in vitro
Outline: (§2)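 Single-agent MIC per CLSI broth microdilution. Cells from a 4–6 h culture in cation-adjusted Mueller-Hinton broth adjusted to 5 ×10^5 CFU/mL. Compound (DMSO stock) added to 200 μM top concentration and twofold serially diluted six times, with an untreated control row. Plates sealed and incubated stationary at 37°C for 18 h before MIC read.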

Klebsiella pneumoniae [6] = assay: Toxicity in Klebsiella pneumoniae B9 after 18 hrs by broth microdilution assay; assay type: organism-based; outline: as §2
Acinetobacter baumannii [7] = assay: Toxicity in Acinetobacter baumannii ATCC 17978 expressing mcr1 gene after 18 hrs by broth microdilution assay; assay type: organism-based; outline: as §2
Escherichia coli [8] = assay: Toxicity in Escherichia coli ATCC 25922 after 18 hrs by broth microdilution assay; assay type: organism-based; details: in vitro; outline: as §2
Acinetobacter baumannii [9] = assay: Potentiation of colistin-induced antimicrobial activity against colistin-resistant Acinetobacter baumannii isolate 3941 assessed as fold reduction in colistin MIC at 60 uM after 18 hrs by broth microdilution assay; assay type: functional; outline: as §1
Acinetobacter baumannii [10] = assay: Potentiation of colistin-induced antimicrobial activity against colistin-resistant Acinetobacter baumannii isolate 3942 assessed as fold reduction in colistin MIC at 60 uM after 18 hrs by broth microdilution assay; assay type: functional; outline: as §1
Acinetobacter baumannii [11] = assay: Potentiation of colistin-induced antimicrobial activity against colistin-resistant Acinetobacter baumannii isolate 4112 assessed as fold reduction in colistin MIC at 60 uM after 18 hrs by broth microdilution assay; assay type: functional; outline: as §1
Klebsiella pneumoniae [12] = assay: Potentiation of colistin-induced antimicrobial activity against colistin-resistant Klebsiella pneumoniae isolate A5 assessed as fold reduction in colistin MIC at 60 uM after 18 hrs by broth microdilution assay; assay type: functional; outline: as §1
Klebsiella pneumoniae [13] = assay: Potentiation of colistin-induced antimicrobial activity against colistin-resistant Klebsiella pneumoniae isolate C3 assessed as fold reduction in colistin MIC at 60 uM after 18 hrs by broth microdilution assay; assay type: functional; outline: as §1
Acinetobacter baumannii [14] = assay: Potentiation of colistin-induced antimicrobial activity against colistin-sensitive Acinetobacter baumannii 5075 assessed as fold reduction in colistin MIC at 60 uM after 18 hrs by broth microdilution assay; assay type: functional
Outline: (§3)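 Bacteria grown 4–6 h in cation-adjusted Mueller-Hinton broth and diluted to 5 ×10^5 CFU/mL. Adjuvant from DMSO stock held at fixed 60 μM while colistin is twofold serially diluted in the same adjuvant-dosed broth. Plates sealed and kept stationary at 37°C for 18 h. Colistin MIC read and fold reduction taken relative to colistin alone.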

Acinetobacter baumannii [15] = assay: Potentiation of colistin-induced antimicrobial activity against Acinetobacter baumannii ATCC 17978 assessed as fold reduction in colistin MIC at 60 uM after 18 hrs by broth microdilution assay; assay type: functional; outline: as §3
Escherichia coli [16] = assay: Potentiation of colistin-induced antimicrobial activity against Escherichia coli ATCC 25922 assessed as fold reduction in colistin MIC at 60 uM after 18 hrs by broth microdilution assay; assay type: functional; outline: as §3
Klebsiella pneumoniae [17] = assay: Potentiation of colistin-induced antimicrobial activity against Klebsiella pneumoniae ATCC BAA-2146 expressing NDM1 gene assessed as fold reduction in colistin MIC at 60 uM after 18 hrs by broth microdilution assay; assay type: functional; outline: as §3
Acinetobacter baumannii [18] = assay: Induction of membrane permeabilization in colistin-resistant Acinetobacter baumannii isolate 3942 at 60 uM measured after 1 hr by SYTO-9/propidium iodide staining based fluorescence assay relative to control; assay type: functional
Outline: (§4)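 Cells were grown overnight in CAMHB at 37°C, diluted 1:10 and grown 4 h more to an OD600 of ~0.3. They were pelleted, washed with sterile water and resuspended at 1/10 volume in water containing compound. After 1 h at 37°C with shaking, cells were washed and stained with SYTO-9/propidium iodide (1:1, 3 μL/mL) for 15 min at RT. Emission was read at 530 and 645 nm (excitation 485 nm), and the green/red ratio was expressed as % of the untreated control.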

Klebsiella pneumoniae [19] = assay: Induction of membrane permeabilization in colistin-resistant Klebsiella pneumoniae isolate C3 at 60 uM measured after 1 hr by SYTO-9/propidium iodide staining based fluorescence assay relative to control; assay type: functional; outline: as §4
[20] = Hemolytic activity in sheep erythrocytes assessed as hemolysis at 100 uM incubated for 1 hr under shaking condition by UV-spectrophotometry; assay type: ADME, cell-based, Ovis aries, Erythrocyte; details: read-out: Activity
Outline: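 Washed sheep erythrocytes (defibrinated blood spun, resuspended in PBS three times) diluted 10-fold in PBS containing compound from DMSO stock. DMSO negative control (0% lysis), 1% Triton X100 positive control (100% lysis). 1 h at 37°C with shaking, then spun 10 min at 10,000 rpm and supernatant diluted 1:40 in distilled water.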

Compound	fold change (FC) (Acinetobacter baumannii [1])	fold change (FC) (Klebsiella pneumoniae [2])	fold change (FC) (Acinetobacter baumannii [3])	fold change (FC) (Escherichia coli [4])	MIC (Acinetobacter baumannii [5]) [µM]	MIC (Klebsiella pneumoniae [6]) [µM]	MIC (Acinetobacter baumannii [7]) [µM]	MIC (Escherichia coli [8]) [µM]	fold change (FC) (Acinetobacter baumannii [9])	fold change (FC) (Acinetobacter baumannii [10])	fold change (FC) (Acinetobacter baumannii [11])	fold change (FC) (Klebsiella pneumoniae [12])	fold change (FC) (Klebsiella pneumoniae [13])	fold change (FC) (Acinetobacter baumannii [14])	fold change (FC) (Acinetobacter baumannii [15])	fold change (FC) (Escherichia coli [16])	fold change (FC) (Klebsiella pneumoniae [17])	Activity (Acinetobacter baumannii [18])	Activity (Klebsiella pneumoniae [19])	hemolysis at 1 h, 100 µM [20] [%]
Cc1cccc2c(CCNC(=O)c3cc(Br)c(Br)[nH]3)c[nH]c12	256	512	32	8	> 200	> 200	> 200	> 200	256	256	256	256	512	2	2	2	2			
O=C(NCc1cc2ccccc2[nH]1)c1cc(Br)c(Br)[nH]1	2048	4096	32	16	> 200	> 200	> 200	> 200	256	256	512	512	2048	2	2	2	0			
O=C(NCCc1c[nH]c2cc(F)ccc12)c1cc(Br)c(Br)[nH]1	512	64	32	8	> 200	> 200	> 200	> 200	512	512	512	256	512	2	2	2	2			
O=C(NCc1ccc2cc[nH]c2c1)c1cc(Br)c(Br)[nH]1	256	2048	32	8	> 200	> 200	> 200	> 200	128	128	256	256	512	2	2	2	0			
O=C(NCCCc1c[nH]c2ccccc12)c1cc(Br)c(Br)[nH]1	512	4096	32	16	> 200	> 200	> 200	> 200	256	256	256	256	1024	4	4	2	2			
CCCCn1cc(CCNC(=O)c2cc(Br)c(Br)[nH]2)c2ccccc21	0	0	0	0	> 200	> 200	> 200	> 200										inactive	inactive	< 1
O=C(NCCc1c[nH]c2ccccc12)c1cc(I)c(I)[nH]1	128	2048	16	4					128	128	128	256	512	2	2	2	2			

Reference: ChEMBL document CHEMBL4392827, “Tryptamine derivatives disarm colistin resistance in polymyxin-resistant gram-negative bacteria” (Bioorg Med Chem, 2019)
